# Assay results from ChEMBL document CHEMBL5661985, “In silico design of novel probes for the atypical opioid receptor MRGPRX2” (Nat Chem Biol, 2017).
# The source made the active and inactive calls. The calls are words filed in the database; no cut-off is given here.
# Key:
# [1] = target: T1, Kappa-type opioid receptor (Homo sapiens, UniProt P41145); assay: Agonist activity at KOR (unknown origin) by Glo sensor assay; assay type: functional
# [2] = target: T2, Mas-related G-protein coupled receptor member X2 (Homo sapiens) (UniProt Q96LB1); assay: Agonist activity at MRGPRX2 receptor in human LAD2 cells assessed as increase in degranulation incubated for 30 mins in presence of naloxone by beta-hexosaminidase assay; assay type: functional, cell-based
# T2 sequence (whole entry): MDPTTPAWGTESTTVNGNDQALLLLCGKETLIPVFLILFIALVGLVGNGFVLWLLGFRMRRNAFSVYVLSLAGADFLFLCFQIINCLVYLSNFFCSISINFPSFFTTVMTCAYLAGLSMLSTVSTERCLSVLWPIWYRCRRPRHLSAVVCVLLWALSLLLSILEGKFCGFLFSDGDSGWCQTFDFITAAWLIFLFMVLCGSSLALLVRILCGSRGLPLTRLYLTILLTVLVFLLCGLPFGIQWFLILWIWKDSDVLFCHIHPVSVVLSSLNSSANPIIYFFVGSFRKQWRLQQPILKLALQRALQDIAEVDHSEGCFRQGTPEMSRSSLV
# How it was run: (§1)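 β-Hexosaminidase release: LAD2 cells in fresh medium 18 h, washed in Tyrode's buffer pH 7.4, 10,000 cells/well; drug (single concentration or 8-point curve) added in triplicate, 30 min 37°C; supernatant and Triton X-100 lysate each reacted with NAG in citrate pH 4.5 for 90 min 37°C, stopped with carbonate pH 10, A405; % release = released/total ×100, minus vehicle.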
# [3] = target: T3, Mas-related G-protein coupled receptor member X2 (Homo sapiens, UniProt Q96LB1); assay: Agonist activity at MRGPRX2 (unknown origin) expressed in HTLA cells assessed as induction of beta-arrestin 2 recruitment incubated for 18 to 24 hrs by PRESTO-Tango assay; assay type: functional, cell-based
# T3 sequence (Q96LB1 whole entry): T2 sequence (whole entry)
# [4] = target: T2, Mas-related G-protein coupled receptor member X2 (Homo sapiens); assay: Agonist activity at MRGPRX2 receptor in human LAD2 cells assessed as increase in degranulation incubated for 30 mins by beta-hexosaminidase assay; assay type: functional, cell-based; details: filed as agonist; how it was run: as §1
# HTLA [5] = assay: Agonist activity at MRGPRX2 D184N mutant (unknown origin) expressed in HTLA cells assessed as induction of beta-arrestin 2 recruitment incubated for 18 to 24 hrs by PRESTO-Tango assay; assay type: cell-based; details: Homo sapiens, time 18-24 hrs
# How it was run: (§2)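 β-arrestin2 recruitment by PRESTO-Tango: HTLA cells transiently transfected (calcium phosphate) with codon-optimized MRGPRX2-Tango (WT or point mutant) or MRGPRB2-Tango, plated next day 20,000 cells/well on poly-L-lysine; drug in HBSS/20 mM HEPES/0.3% BSA pH 7.4 for 18–24 h; Bright-Glo luminescence (RLU); curves n=3 in triplicate, mutants n=4 in triplicate.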
# [6] = target: T2, Mas-related G-protein coupled receptor member X2 (Homo sapiens); assay: Agonist activity at MRGPRX2 receptor in human LAD2 cells transfected with MRGPRX2 siRNA assessed as increase in degranulation incubated for 30 mins by beta-hexosaminidase assay; assay type: functional, cell-based
# How it was run: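 LAD2 cells (1.2 million/well) transfected with 25 nM MRGPRX2 siRNA pool or non-targeting pool, 72 h; 200,000 cells taken for β-hexosaminidase assay with EC80 concentration of agonist, 30 min 37°C; knockdown checked by qRT-PCR on 1 million cells; fold change % degranulation versus DMSO; two-way ANOVA with Sidak test.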
# HTLA [7] = assay: Agonist activity at MRGPRX2 D184E mutant (unknown origin) expressed in HTLA cells assessed as induction of beta-arrestin 2 recruitment incubated for 18 to 24 hrs by PRESTO-Tango assay; assay type: cell-based; details: Homo sapiens, time 18-24 hrs; how it was run: as §2
# [8] = target: T3, Mas-related G-protein coupled receptor member X2; assay: Agonist activity at N-terminal Flag-tagged human MRGPRX2 receptor expressed in tetracycline-induced FLP-IN/T-REX 293 cells assessed as increase in intracellular calcium release by FLIPR assay; assay type: functional, cell-based
# HTLA [9] = assay: Agonist activity at MRGPRX2 E164Q mutant (unknown origin) expressed in HTLA cells assessed as induction of beta-arrestin 2 recruitment incubated for 18 to 24 hrs by PRESTO-Tango assay; assay type: cell-based; details: Homo sapiens, filed as agonist, time 18-24 hrs; how it was run: as §2
# [10] = target: T2, Mas-related G-protein coupled receptor member X2 (Homo sapiens); assay: Agonist activity at N-terminal Flag-tagged human MRGPRX2 receptor expressed in tetracycline-induced FLP-IN/T-REX 293 cells assessed as increase in intracellular calcium release < 10 uM by FLIPR assay; assay type: functional, cell-based; details: filed as agonist
# How it was run: (§3)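 FLIPR calcium: FLP-IN/T-REX HEK-293-T stable line with N-terminal FLAG codon-optimized receptor, induced 24 h with 1 μg/mL tetracycline in 1% dialyzed FBS (uninduced cells as control); FLIPR calcium dye plus 2.5 mM probenecid 1 h 37°C; 10 s baseline, then drug in HBSS/20 mM HEPES/probenecid pH 7.4, 16-point curve 10 μM to 0.003 nM; fluorescence 120 s; fold over basal, n=3 triplicate.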
# [11] = target: T4, Tyrosine-protein kinase BTK (Homo sapiens, UniProt Q06187); assay: Binding affinity to BTK (unknown origin) assessed dissociation constant by Kinome scan method
# T4 sequence (Q06187 whole entry): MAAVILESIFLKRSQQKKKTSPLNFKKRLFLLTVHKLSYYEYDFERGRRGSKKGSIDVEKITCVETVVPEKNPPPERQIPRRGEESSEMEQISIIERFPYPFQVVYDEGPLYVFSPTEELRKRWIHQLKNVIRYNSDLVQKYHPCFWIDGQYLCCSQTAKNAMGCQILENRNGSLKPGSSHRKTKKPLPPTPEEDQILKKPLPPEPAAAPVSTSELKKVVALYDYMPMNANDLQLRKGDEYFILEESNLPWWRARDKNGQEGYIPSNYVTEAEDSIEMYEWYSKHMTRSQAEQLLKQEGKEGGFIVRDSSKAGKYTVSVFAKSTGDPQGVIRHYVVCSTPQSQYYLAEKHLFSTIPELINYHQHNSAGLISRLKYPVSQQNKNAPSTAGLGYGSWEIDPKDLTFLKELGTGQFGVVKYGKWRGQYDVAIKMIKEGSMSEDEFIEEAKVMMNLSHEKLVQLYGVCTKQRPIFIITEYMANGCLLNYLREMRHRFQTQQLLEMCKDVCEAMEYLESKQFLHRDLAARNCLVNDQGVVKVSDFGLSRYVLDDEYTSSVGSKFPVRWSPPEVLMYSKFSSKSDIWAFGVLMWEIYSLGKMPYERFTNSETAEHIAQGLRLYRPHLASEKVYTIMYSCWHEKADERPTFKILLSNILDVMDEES
# [12] = target: T4, Tyrosine-protein kinase BTK; assay: Inhibition of BTK (unknown origin) by Kinome scan method
# [13] = target: T2, Mas-related G-protein coupled receptor member X2 (Homo sapiens); assay: Agonist activity at MRGPRX2 receptor in human LAD2 cells assessed as increase in intracellular calcium release by FLIPR assay; assay type: functional, cell-based; details: filed as agonist
# How it was run: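 LAD2 human mast cells seeded 50,000/well in Tyrode's buffer with calcium dye, 1 h before drug; 10 s baseline, drug added, fluorescence followed 120 s; expressed as fold calcium release over baseline; n=3 in triplicate.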
# [14] = target: T5, Mitogen-activated protein kinase 10 (Homo sapiens, UniProt P53779); assay: Binding affinity to JNK3 (unknown origin) assessed dissociation constant by Kinome scan method
# T5 sequence (P53779 whole entry): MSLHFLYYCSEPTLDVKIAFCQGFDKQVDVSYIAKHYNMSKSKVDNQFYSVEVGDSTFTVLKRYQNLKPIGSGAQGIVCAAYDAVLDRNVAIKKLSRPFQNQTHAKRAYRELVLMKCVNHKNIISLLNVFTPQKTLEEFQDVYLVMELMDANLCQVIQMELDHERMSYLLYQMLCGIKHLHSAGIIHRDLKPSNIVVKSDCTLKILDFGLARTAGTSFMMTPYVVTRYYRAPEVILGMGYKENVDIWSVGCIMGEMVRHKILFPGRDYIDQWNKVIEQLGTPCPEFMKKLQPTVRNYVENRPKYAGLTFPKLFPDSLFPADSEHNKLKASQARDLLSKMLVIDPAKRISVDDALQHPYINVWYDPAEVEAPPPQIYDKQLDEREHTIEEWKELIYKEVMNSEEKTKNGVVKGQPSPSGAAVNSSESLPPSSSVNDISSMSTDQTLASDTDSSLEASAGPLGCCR
# [15] = target: T2, Mas-related G-protein coupled receptor member X2 (Homo sapiens); assay: Agonist activity at MRGPRX2 (unknown origin) expressed in HTLA cells assessed as induction of beta-arrestin 2 recruitment at 10 uM incubated for 18 to 24 hrs by PRESTO-Tango assay; assay type: functional, cell-based; details: filed as agonist, time 18-24 hrs; how it was run: as §2
# [16] = target: T2, Mas-related G-protein coupled receptor member X2 (Homo sapiens); assay: Agonist activity at MRGPRX2 (unknown origin) expressed in HTLA cells assessed as induction of beta-arrestin 2 recruitment <10 uM incubated for 18 to 24 hrs by PRESTO-Tango assay; assay type: functional, cell-based; details: filed as agonist, time 18-24 hrs; how it was run: as §2
# [17] = target: T6, Mitogen-activated protein kinase 8 (Homo sapiens, UniProt P45983); assay: Binding affinity to JNK1 (unknown origin) assessed dissociation constant by Kinome scan method
# T6 sequence (P45983 whole entry): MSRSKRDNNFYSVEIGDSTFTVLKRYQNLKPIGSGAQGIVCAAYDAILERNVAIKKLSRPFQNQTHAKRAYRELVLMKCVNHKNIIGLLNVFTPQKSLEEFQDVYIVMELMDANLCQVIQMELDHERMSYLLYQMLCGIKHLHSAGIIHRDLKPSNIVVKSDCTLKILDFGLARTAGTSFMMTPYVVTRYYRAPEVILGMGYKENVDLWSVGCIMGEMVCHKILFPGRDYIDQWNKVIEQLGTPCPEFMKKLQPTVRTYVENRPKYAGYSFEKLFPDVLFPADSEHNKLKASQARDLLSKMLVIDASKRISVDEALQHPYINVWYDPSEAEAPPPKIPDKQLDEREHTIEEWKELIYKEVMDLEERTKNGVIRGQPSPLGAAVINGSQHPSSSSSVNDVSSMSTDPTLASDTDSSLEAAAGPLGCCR
# [18] = target: T6, Mitogen-activated protein kinase 8; assay: Inhibition of JNK1 (unknown origin) by Kinome scan method
# [19] = target: T5, Mitogen-activated protein kinase 10; assay: Inhibition of JNK3 (unknown origin) by Kinome scan method
# Mu-type opioid receptor = Mu-type opioid receptor (Homo sapiens, UniProt P35372); assay: Displacement of [3H]-DAMGO from MOR (unknown origin)
# Mu-type opioid receptor, sequence (P35372 whole entry): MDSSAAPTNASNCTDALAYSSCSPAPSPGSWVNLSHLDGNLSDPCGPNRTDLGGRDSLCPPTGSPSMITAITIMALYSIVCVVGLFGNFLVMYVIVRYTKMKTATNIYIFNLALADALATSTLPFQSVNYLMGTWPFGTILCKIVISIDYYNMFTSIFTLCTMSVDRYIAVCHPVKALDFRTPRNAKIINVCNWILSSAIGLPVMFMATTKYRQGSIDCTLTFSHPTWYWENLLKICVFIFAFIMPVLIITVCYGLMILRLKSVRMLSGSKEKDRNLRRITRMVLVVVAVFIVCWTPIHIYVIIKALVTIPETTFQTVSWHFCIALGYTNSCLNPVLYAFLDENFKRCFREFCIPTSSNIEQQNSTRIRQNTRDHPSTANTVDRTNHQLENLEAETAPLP
# [20] = target: T2, Mas-related G-protein coupled receptor member X2 (Homo sapiens); assay: Agonist activity at MRGPRX2 receptor in human LAD2 cells assessed as increase in degranulation at 10 uM incubated for 30 mins by beta-hexosaminidase assay relative to control; assay type: functional, cell-based; details: filed as agonist; how it was run: as §1
# [21] = target: T2, Mas-related G-protein coupled receptor member X2 (Homo sapiens); assay: Agonist activity at MRGPRX2 receptor in human LAD2 cells assessed as increase in degranulation at 10 uM incubated for 30 mins in presence of IgE by beta-hexosaminidase assay relative to control; assay type: functional, cell-based; details: filed as agonist; how it was run: as §1
# [22] = target: T1, Kappa-type opioid receptor; assay: Displacement of [3H]-Diprenorphine from KOR (unknown origin)
# [23] = target: Delta-type opioid receptor (Homo sapiens, UniProt P41143); assay: Displacement of [3H]-Naltrindole from DOR (unknown origin)
# Delta-type opioid receptor, sequence (P41143 whole entry): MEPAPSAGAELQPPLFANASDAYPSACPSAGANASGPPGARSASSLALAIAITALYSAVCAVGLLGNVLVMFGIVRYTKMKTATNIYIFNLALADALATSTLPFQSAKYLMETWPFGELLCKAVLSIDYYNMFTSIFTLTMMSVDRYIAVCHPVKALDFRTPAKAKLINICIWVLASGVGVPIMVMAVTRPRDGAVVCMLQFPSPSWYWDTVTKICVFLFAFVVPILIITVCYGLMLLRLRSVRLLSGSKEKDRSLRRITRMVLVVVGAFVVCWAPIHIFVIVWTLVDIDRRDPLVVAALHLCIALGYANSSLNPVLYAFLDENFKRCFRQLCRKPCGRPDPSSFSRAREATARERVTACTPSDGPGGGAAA
# [24] = target: T2, Mas-related G-protein coupled receptor member X2 (Homo sapiens); assay: Agonist activity at N-terminal Flag-tagged human MRGPRX2 receptor expressed in tetracycline-induced HEK-T cells assessed as increase in intracellular calcium release by FLIPR assay; assay type: functional, cell-based; details: HEK-T cell, filed as agonist; how it was run: as §3
# [25] = target: T2, Mas-related G-protein coupled receptor member X2 (Homo sapiens); assay: Agonist activity at N-terminal Flag-tagged human MRGPRX2 receptor expressed in HEK-T cells assessed as increase in intracellular calcium release by FLIPR assay; assay type: functional, cell-based; details: HEK-T cell; how it was run: as §3
# [26] = Cytotoxicity against HTLA cells expressing MRGPRX2 (unknown origin) at 1 uM after 24 hrs; assay type: toxicity, cell-based; details: human
# T1 sequence (P41145 whole entry): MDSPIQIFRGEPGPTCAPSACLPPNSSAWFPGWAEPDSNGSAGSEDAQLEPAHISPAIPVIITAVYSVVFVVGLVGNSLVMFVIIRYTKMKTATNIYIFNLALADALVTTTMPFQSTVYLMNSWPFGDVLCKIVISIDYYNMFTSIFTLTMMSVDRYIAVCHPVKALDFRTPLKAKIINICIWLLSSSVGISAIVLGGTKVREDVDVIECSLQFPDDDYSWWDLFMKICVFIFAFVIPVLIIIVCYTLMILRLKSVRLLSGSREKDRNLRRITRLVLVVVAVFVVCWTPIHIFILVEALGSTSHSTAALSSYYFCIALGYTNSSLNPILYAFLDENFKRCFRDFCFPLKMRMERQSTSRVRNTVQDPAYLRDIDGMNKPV
smiles,measurement,setting,value
CC[C@H](C)[C@H](NC(=O)[C@H](CCCNC(=N)N)NC(=O)[C@H](CCCNC(=N)N)NC(=O)[C@H](CC(C)C)NC(=O)[C@H](Cc1ccccc1)NC(=O)CNC(=O)CNC(=O)[C@@H](N)Cc1ccc(O)cc1)C(=O)N[C@@H](CCCNC(=N)N)C(=O)N1CCC[C@H]1C(=O)N[C@@H](CCCCN)C(=O)N[C@@H](CC(C)C)C(=O)N[C@@H](CCCCN)C(=O)O [ANALOG OF DYNORPHIN A],EC50,[1],6 pM
same,Activity,[2],inactive
same,EC50,[3]; read-out: pEC50 (converted),30200 nM
same,Activity,[4],Active
same,Activity,HTLA [5],inactive
same,Activity,[6],inactive
same,Activity,HTLA [7],inactive
same,EC50,[8]; read-out: EC50,1100 nM
same,Activity,HTLA [9],Active
Cc1cc2nc(-c3ccccc3)cc(N3CCC(N(C)C)C3)n2n1 (stereo not given),Activity,[10],Active
same,Kd,[11],27 µM
same,IC50,[12],20 µM
same,EC50,[3]; read-out: EC50,3000 nM
same,Activity,[13],Active
same,Kd,[14],> 30 µM
same,Activity,[15],Active
same,Activity,[16],Active
same,Kd,[17],19 µM
same,IC50,[18],20 µM
same,IC50,[19],20 µM
CN1CCC2(c3cccc(O)c3)Cc3nc4ccccc4cc3CC2C1 (racemic),EC50,Mu-type opioid receptor,324 nM
same,Ki,Mu-type opioid receptor,239 nM
same,Activity,[20],70%
same,Activity,[21],70%
same,Activity,[2],inactive
same,EC50,[3]; read-out: pEC50 (converted),1820 nM
same,Activity,[13],Active
same,Activity,[4],Active
same,EC50,[22],88.7 µM
same,Ki,[22],22 µM
same,EC50,[23],13.1 nM
same,Ki,[23],2.94 nM
same,Activity,[24],Active
same,Activity,[6],inactive
same,EC50,[8]; read-out: EC50,740 nM
same,EC50,[8]; read-out: pEC50 (converted),646 nM
same,Activity,[25],inactive
C[C@@H]1C[C@H]2Cc3ncc(-c4ccc5c(n4)C[C@@H]4C[C@@H](C)C[C@]56NCCC[C@H]46)cc3[C@]3(C1)NCCC[C@H]23 [COMPLANADINE A],Activity,[26],Toxic
same,EC50,[3]; read-out: pEC50 (converted),692 nM
same,EC50,[8]; read-out: EC50,18000 nM
